Results taken from ChEMBL document CHEMBL1145823, “Docking and database screening reveal new classes of Plasmodium falciparum dihydrofolate reductase inhibitors” (J Med Chem, 2003).
Values after ≈ are worked out from the molar mass of the structure shown. Active and inactive are the calls of the source. The calls are words filed in the database; no cut-off is given here.

What was measured:
[1] = target: Bifunctional dihydrofolate reductase-thymidylate synthase (Plasmodium falciparum K1) (UniProt P13922); assay: Inhibition constant for PfDHFR (Plasmodium falciparum dihydrofolate reductase) with single A16V mutation; Not active
In short: (§1)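 Recombinant wild-type or mutant PfDHFR, expressed in bacteria (induction at 20 °C for 20 h) and purified on methotrexate-Sepharose. Spectrophotometric assay in 50 mM TES pH 7.0, 75 mM β-mercaptoethanol, 1 mg/mL BSA, with 100 μM each H2-folate and NADPH. Started with enzyme (0.6–1 nM). […] Ki from IC50 = Ki(1+[S]/Km), assuming competitive binding.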

[2] = target: Bifunctional dihydrofolate reductase-thymidylate synthase (Plasmodium falciparum K1) (UniProt P13922); assay: Inhibition constant against wild-type PfDHFR (Plasmodium falciparum dihydrofolate reductase); Not active; in short: as §1
[3] = target: Bifunctional dihydrofolate reductase-thymidylate synthase (Plasmodium falciparum K1) (UniProt P13922); assay: Inhibition constant for PfDHFR (Plasmodium falciparum dihydrofolate reductase) with single S108T mutation; Not active; in short: as §1
[4] = target: Bifunctional dihydrofolate reductase-thymidylate synthase (Plasmodium falciparum K1) (UniProt P13922); assay: Inhibition constant for PfDHFR (Plasmodium falciparum dihydrofolate reductase) with triple (C59R + S108N + I164L) mutations; Not active; in short: as §1
[5] = target: Bifunctional dihydrofolate reductase-thymidylate synthase (Plasmodium falciparum K1) (UniProt P13922); assay: Inhibition constant for PfDHFR (Plasmodium falciparum dihydrofolate reductase) with double (A16V + S108T) mutations; Not active; in short: as §1
[6] = target: Bifunctional dihydrofolate reductase-thymidylate synthase (Plasmodium falciparum K1) (UniProt P13922); assay: Inhibition constant for PfDHFR (Plasmodium falciparum dihydrofolate reductase) with quadruple (N51I + C59R + S108N + I164L) mutations; Not active; in short: as §1
[7] = target: Bifunctional dihydrofolate reductase-thymidylate synthase (Plasmodium falciparum K1, UniProt P13922, A16V/S108T); assay: Inhibition constant against PfDHFR (Plasmodium falciparum dihydrofolate reductase) with double (A16V + S108T) mutations
In short: (§2)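 Recombinant wild-type or mutant PfDHFR, expressed in bacteria (induction at 20 °C for 20 h) and purified on methotrexate-Sepharose. Spectrophotometric assay in 50 mM TES pH 7.0, 75 mM β-mercaptoethanol, 1 mg/mL BSA, with 100 μM each H2-folate and NADPH. Started with enzyme (0.6–1 nM). Ki from IC50 = Ki(1+[S]/Km), assuming competitive binding.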

[8] = target: Bifunctional dihydrofolate reductase-thymidylate synthase (Plasmodium falciparum K1, UniProt P13922, S108T); assay: Inhibition constant against PfDHFR (Plasmodium falciparum dihydrofolate reductase) with single S108T mutation; in short: as §2
[9] = target: Bifunctional dihydrofolate reductase-thymidylate synthase (Plasmodium falciparum K1, UniProt P13922, C59R/I164L/S108N); assay: Inhibition constant against PfDHFR (Plasmodium falciparum dihydrofolate reductase) with triple (C59R + S108N + I164L) mutations; in short: as §2
[10] = target: Bifunctional dihydrofolate reductase-thymidylate synthase (Plasmodium falciparum K1, UniProt P13922, A16V); assay: Inhibition constant against PfDHFR (Plasmodium falciparum dihydrofolate reductase) with single A16V mutation; in short: as §2
[11] = target: Bifunctional dihydrofolate reductase-thymidylate synthase (Plasmodium falciparum K1, UniProt P13922); assay: Inhibition constant against wild-type PfDHFR (Plasmodium falciparum dihydrofolate reductase); in short: as §2
[12] = target: Bifunctional dihydrofolate reductase-thymidylate synthase (Plasmodium falciparum K1, UniProt P13922, C59R/I164L/N51I/S108N); assay: Inhibition constant against PfDHFR (Plasmodium falciparum dihydrofolate reductase) with quadruple (N51I + C59R + S108N + I164L) mutations; in short: as §2
[13] = target: Bifunctional dihydrofolate reductase-thymidylate synthase (Plasmodium falciparum K1) (UniProt P13922); assay: Inhibition constant against wild-type PfDHFR (Plasmodium falciparum dihydrofolate reductase); Inactive; in short: as §1
[14] = target: Bifunctional dihydrofolate reductase-thymidylate synthase (Plasmodium falciparum K1) (UniProt P13922); assay: Inhibition constant for resistant mutant PfDHFR (Plasmodium falciparum dihydrofolate reductase); Inactive; in short: as §1
[15] = target: Bifunctional dihydrofolate reductase-thymidylate synthase (Plasmodium falciparum K1) (UniProt P13922); assay: Inhibition constant for PfDHFR (Plasmodium falciparum dihydrofolate reductase) with triple (C59R + S108N + I164L) mutations at a concentration of 100 uM; Not active; in short: as §1
[16] = target: Bifunctional dihydrofolate reductase-thymidylate synthase (Plasmodium falciparum K1) (UniProt P13922); assay: Inhibition constant for PfDHFR (Plasmodium falciparum dihydrofolate reductase) with single A16V mutation at a concentration of 100 uM; Not active; in short: as §1
[17] = target: Bifunctional dihydrofolate reductase-thymidylate synthase (Plasmodium falciparum K1) (UniProt P13922); assay: Inhibition constant against wild-type PfDHFR (Plasmodium falciparum dihydrofolate reductase) at a concentration of 100 uM; Not active; in short: as §1
[18] = target: Bifunctional dihydrofolate reductase-thymidylate synthase (Plasmodium falciparum K1) (UniProt P13922); assay: Inhibition constant for PfDHFR (Plasmodium falciparum dihydrofolate reductase) with single S108T mutation at a concentration of 100 uM; Not active; in short: as §1
[19] = target: Bifunctional dihydrofolate reductase-thymidylate synthase (Plasmodium falciparum K1) (UniProt P13922); assay: Inhibition constant for PfDHFR (Plasmodium falciparum dihydrofolate reductase) with double (A16V + S108T) mutations at a concentration of 100 uM; Not active; in short: as §1
[20] = Determined the solubility of the compound; assay type: ADME; details: read-out: S
[21] = target: Bifunctional dihydrofolate reductase-thymidylate synthase (Plasmodium falciparum K1) (UniProt P13922); assay: Inhibition constant against wild-type PfDHFR (Plasmodium falciparum dihydrofolate reductase) at 750 uM; Inactive; in short: as §1
[22] = target: Bifunctional dihydrofolate reductase-thymidylate synthase (Plasmodium falciparum K1) (UniProt P13922); assay: Inhibition constant for resistant mutant PfDHFR (Plasmodium falciparum dihydrofolate reductase) at 750 uM; Inactive; in short: as §1

Chain of Bifunctional dihydrofolate reductase-thymidylate synthase (Plasmodium falciparum K1, UniProt P13922, A16V) (P13922 whole entry A16V): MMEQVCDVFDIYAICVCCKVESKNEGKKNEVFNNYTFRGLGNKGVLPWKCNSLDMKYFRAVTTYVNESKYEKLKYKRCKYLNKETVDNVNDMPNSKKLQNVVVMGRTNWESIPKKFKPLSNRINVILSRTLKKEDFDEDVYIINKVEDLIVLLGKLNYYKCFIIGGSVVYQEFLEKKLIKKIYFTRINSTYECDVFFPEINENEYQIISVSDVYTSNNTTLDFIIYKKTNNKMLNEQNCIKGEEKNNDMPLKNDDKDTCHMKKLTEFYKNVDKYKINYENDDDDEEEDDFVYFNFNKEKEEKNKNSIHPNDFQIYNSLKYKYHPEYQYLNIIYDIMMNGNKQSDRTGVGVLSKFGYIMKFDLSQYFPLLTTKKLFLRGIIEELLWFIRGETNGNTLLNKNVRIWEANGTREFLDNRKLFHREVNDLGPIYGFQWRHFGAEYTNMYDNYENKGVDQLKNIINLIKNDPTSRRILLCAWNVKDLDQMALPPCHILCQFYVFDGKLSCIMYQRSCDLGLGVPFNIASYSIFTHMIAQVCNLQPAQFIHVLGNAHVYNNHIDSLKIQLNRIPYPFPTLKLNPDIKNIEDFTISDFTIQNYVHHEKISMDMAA
Chain of Bifunctional dihydrofolate reductase-thymidylate synthase (Plasmodium falciparum K1, UniProt P13922, C59R/I164L/N51I/S108N) (P13922 whole entry, looked up, stated change not applied): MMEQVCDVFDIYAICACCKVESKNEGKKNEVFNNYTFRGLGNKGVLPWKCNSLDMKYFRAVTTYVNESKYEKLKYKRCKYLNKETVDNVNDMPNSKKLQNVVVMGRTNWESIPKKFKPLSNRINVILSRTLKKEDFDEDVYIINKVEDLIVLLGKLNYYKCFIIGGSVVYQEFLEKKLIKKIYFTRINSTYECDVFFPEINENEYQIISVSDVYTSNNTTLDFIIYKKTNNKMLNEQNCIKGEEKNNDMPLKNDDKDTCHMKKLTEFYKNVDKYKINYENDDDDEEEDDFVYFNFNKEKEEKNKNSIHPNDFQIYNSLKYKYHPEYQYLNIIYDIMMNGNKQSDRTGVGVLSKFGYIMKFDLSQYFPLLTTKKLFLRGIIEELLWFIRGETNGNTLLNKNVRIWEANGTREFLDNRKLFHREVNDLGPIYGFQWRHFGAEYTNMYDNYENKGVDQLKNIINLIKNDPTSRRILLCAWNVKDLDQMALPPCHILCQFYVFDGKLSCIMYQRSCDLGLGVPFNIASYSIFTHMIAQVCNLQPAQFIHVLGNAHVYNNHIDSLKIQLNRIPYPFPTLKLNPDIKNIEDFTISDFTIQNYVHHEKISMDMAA
Chain of Bifunctional dihydrofolate reductase-thymidylate synthase (Plasmodium falciparum K1, UniProt P13922) (P13922 whole entry): as the sequence (P13922 whole entry, looked up, stated change not applied) above
Chain of Bifunctional dihydrofolate reductase-thymidylate synthase (Plasmodium falciparum K1, UniProt P13922, C59R/I164L/S108N) (P13922 whole entry, looked up, stated change not applied): as above
Chain of Bifunctional dihydrofolate reductase-thymidylate synthase (Plasmodium falciparum K1, UniProt P13922, A16V/S108T) (P13922 whole entry, looked up, stated change not applied): as above
Chain of Bifunctional dihydrofolate reductase-thymidylate synthase (Plasmodium falciparum K1) (P13922 whole entry, looked up): as the sequence (P13922 whole entry, looked up, stated change not applied) above
Chain of Bifunctional dihydrofolate reductase-thymidylate synthase (Plasmodium falciparum K1, UniProt P13922, S108T) (P13922 whole entry, looked up, stated change not applied): as above

Structure (SMILES): NC(=O)Nc1ccc(Cc2ccc(NC(N)=O)cc2)cc1
- NA [1]: inactive
- NA [2]: inactive
- NA [3]: inactive
- NA [4]: inactive
- NA [5]: inactive
- NA [6]: inactive

Structure (SMILES): NNc1nc2ccccc2nc1NN
- Ki [7]: 11.4 µM
- Ki [8]: 0.8 µM
- Ki [9]: 2.7 µM
- Ki [10]: 3.4 µM
- Ki [11]: 3.6 µM
- Ki [12]: 9.7 µM

Structure (SMILES): Oc1nnc(-c2ccccc2)c(-c2ccccc2)n1
- IA [13]: inactive
- IA [14]: inactive

Structure (SMILES): NC1=NC(c2ccccc2)C(C(=O)c2ccccc2)N1 (stereo not drawn)
- NA [15]: inactive
- NA [16]: inactive
- NA [17]: inactive
- NA [18]: inactive
- NA [6]: inactive
- NA [19]: inactive

Structure (SMILES): NC(=O)Nc1ccc(Oc2ncc(C(F)(F)F)cc2Cl)cc1
- NA [1]: inactive
- NA [2]: inactive
- NA [3]: inactive
- NA [4]: inactive
- NA [5]: inactive
- NA [6]: inactive

Structure (SMILES): N=c1nc(N)nc(Nc2ccccc2)n1-c1ccccc1
- IA [13]: inactive
- IA [14]: inactive

Structure (SMILES): NC(=S)N/N=C/c1ccccc1 [PHENYLTHIOSEMICARBAZONE]
- Ki [7]: 50 µM
- Ki [8]: 9 µM
- Ki [9]: 28.9 µM
- Ki [10]: 29.6 µM
- Ki [11]: 23.6 µM
- Ki [12]: 37.2 µM

Structure (SMILES): Sc1nnc(-c2ccccc2)c(-c2ccccc2)n1
- IA [13]: inactive
- IA [14]: inactive

Structure (SMILES): N=C(NO)c1ccc(Oc2cc(Cl)cc(Cl)c2)c([N+](=O)[O-])c1
- Ki [7]: 9.8 µM
- Ki [8]: 4.2 µM
- Ki [9]: 22.2 µM
- Ki [10]: 36.8 µM
- Ki [12]: 32.6 µM

Structure (SMILES): N/C(=N\O)c1cccc(CS(=O)(=O)c2ccc(Cl)cc2)c1
- Ki [7]: 106 µM
- Ki [8]: 30 µM
- Ki [9]: 105 µM
- Ki [10]: 38 µM
- Ki [11]: 102 µM
- Ki [12]: 34.5 µM

Structure (SMILES): C/N=C(\S)NNC(=O)c1cccn(Cc2cccc(Cl)c2)c1=O
- Ki [7]: 13.6 µM
- Ki [8]: 1.8 µM
- Ki [9]: 7.1 µM
- Ki [10]: 5.9 µM
- Ki [11]: 11.3 µM
- Ki [12]: 19.4 µM

Structure (SMILES): N/N=C(\S)Nc1ccc(OCc2ccccc2)cc1
- Ki [7]: 55.6 µM
- Ki [8]: 5.2 µM
- Ki [9]: 13.4 µM
- Ki [10]: 15.4 µM
- Ki [11]: 13.7 µM
- Ki [12]: 26.5 µM

Structure (SMILES): COC(=O)c1sccc1-c1ccc(/C(C)=N/NC(N)=O)o1
- Ki [7]: 19.7 µM
- Ki [8]: 4.2 µM
- Ki [9]: 7.5 µM
- Ki [10]: 15.3 µM
- Ki [12]: 16 µM

Structure (SMILES): CNC(=O)Nc1ccc(Cc2ccc(NC(=O)NC)cc2)cc1
- NA [1]: inactive
- NA [2]: inactive
- NA [3]: inactive
- NA [4]: inactive
- NA [5]: inactive
- NA [6]: inactive

Structure (SMILES): CC1(C)N=C(N)N=C(N)N1c1ccc(Cl)cc1 [CYCLOGUANIL]
- Ki [7]: 2.13 µM
- Ki [8]: 0.0016 µM
- Ki [9]: 1.14 µM
- Ki [10]: 0.57 µM
- Ki [12]: 0.73 µM

Structure (SMILES): C/C(=N\N=C(/N)S)c1ccc(Oc2c(Cl)cncc2Cl)cc1
- Ki [7]: 2.1 µM
- Ki [8]: 1 µM
- Ki [9]: 0.6 µM
- Ki [10]: 0.7 µM
- Ki [11]: 0.9 µM
- Ki [12]: 1.5 µM

Structure (SMILES): N=C(S)N/N=C/c1ccc(Oc2ncc(C(F)(F)F)cc2Cl)cc1
- Ki [7]: 34 µM
- Ki [8]: 2.3 µM
- Ki [9]: 12.5 µM
- Ki [10]: 6.8 µM
- Ki [12]: 9.3 µM

Structure (SMILES): Nc1nccc(-c2csc(COc3ccc(Cl)cc3)n2)n1
- solubility [20]: 25 µM (≈ 7.97 µg/mL)

Structure (SMILES): NC(=O)NC(=O)Cc1ccccc1
- NA [1]: inactive
- NA [2]: inactive
- NA [3]: inactive
- NA [4]: inactive
- NA [5]: inactive
- NA [6]: inactive

Structure (SMILES): N=C(NO)c1ccc(CNC(=O)c2ccc(Cl)cc2)cc1
- Ki [7]: 57 µM
- Ki [8]: 12.3 µM
- Ki [9]: 93 µM
- Ki [10]: 58 µM
- Ki [11]: 77.2 µM
- Ki [12]: 36.6 µM

Structure (SMILES): N/C(=N/O)c1ccc(Oc2c(Cl)cncc2Cl)cc1
- Ki [7]: 6.2 µM
- Ki [8]: 16 µM
- Ki [9]: 24.4 µM
- Ki [10]: 23.6 µM
- Ki [11]: 25.2 µM
- Ki [12]: 27.8 µM

Structure (SMILES): Cc1nc(S)nc(O)c1Cc1c(F)cccc1Cl
- IA [21]: inactive
- IA [22]: inactive

Structure (SMILES): C=CCNC(=S)NNC(=O)c1cccn(Cc2cccc(Cl)c2)c1=O
- Ki [7]: 17 µM
- Ki [8]: 1.7 µM
- Ki [9]: 10 µM
- Ki [10]: 13 µM
- Ki [11]: 15.2 µM
- Ki [12]: 10.6 µM
